Laboratory results: the EternaBench riboswitch data

Test system: MS2 coat protein
Test: apparent Kd, MS2 coat protein; higher = weaker binding; RNA-MaP array; FMN 200 µM where present
Outline: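 Two titrations, one without ligand and one with constant ligand, were run with SNAP-549-labelled MS2 coat protein from 0.7 or 1.5 nM, doubling to 3 µM. The targets were designs transcribed by stalled E. coli RNA polymerase on Illumina sequencing-chip clusters, in 100 mM Tris-HCl pH 7.5, 80 mM KCl, 4 mM MgCl2, BSA, DTT, yeast tRNA and Tween-20. The apparent Kd is the median of filtered per-cluster binding-curve fits, with green signal normalised to red-channel RNA signal and control-cluster median Fmax.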

[1] = designed as: OFF switch for flavin mononucleotide, no ligand
[2] = ligand present: flavin mononucleotide, designed as: OFF switch for flavin mononucleotide
[3] = designed as: ON switch for flavin mononucleotide, no ligand
[4] = ligand present: flavin mononucleotide, designed as: ON switch for flavin mononucleotide

Row | Sequence | apparent Kd [1] [nM] | apparent Kd [2] [nM] | apparent Kd [3] [nM] | apparent Kd [4] [nM]
1 | CAGGAUAGAGGAUAUACAUAGAUACAGAUUCAUGUGAUCCUACAUGAGGAUCACCCAUGUAGAAGGCUAACCUG | 288 | 82.2 |  | 
2 | CGGCGCUGUCGAGAGGAUAUGCGGUGAUGGACAUGAGGAUCACCCAUGUUAGCGAUAGCAUCACGGUAGAAGGCUCUACGGCUUG |  |  | 46.3 | 15.5
3 | UUUUAACAUGAGGAUCACCCAUGUGAGGAUAUCGAAAUUUAUAUUUAUAUUAAUAUUACGAGAAGGCACAUUUU | 85.5 | 118 |  | 
4 | AUCAGAUCUCGACUGUCCAACAUGAGGAUCACCCAUGUCAGAAGAAGGGACUAUUAACUAAUCUGUCAGGAUAUUUUGACGCGG | 10.6 | 49.7 |  | 
5 | UUCAGACAUGAGGAUCACCCAUGUGAGGAUAUGAUGCGAUCGUCGAAAGACGAUAGCAUCAGAAGGUACAAAUG | 63 | 66.6 |  | 
6 | AAAAAACAUGAGGAUCACCCAUGUGAGGAUAUCAAAUAAAGGCACAUGAGAAGGCAUAUGAGAAGGCACAUGAA | 99.3 | 156 |  | 
7 | GGUUGGCAGCUAGGAUAUGGGCGGUCACAUGAGGAUCACCCAUGUCAACAUCAAAACCAGAUUAACCAGAAGGAGCUGCGGGUU |  |  | 14.8 | 87.7
8 | AUUUCGUUAGCAGGAUAUGGACAGGCCUGUCCGUAUUGAGACAGUAACAUGAGGAUCACCCAUGUCCAGAAGGGCUCGAAGUAU | 30.2 | 43.9 |  | 
9 | CUCUUGUAAGGAUAUCACCACACAAAAAAAAAAAAGUGUGGUGAGAAGGUACAUGAGGAUCACCCAUGUACUAA | 23 | 22.5 |  | 
10 | CUUUUGUGAGGAUAUUAGUUGUAAAUAAAUAAAAUUACUACUGAGAAGGCACAUGAGGAUCACCCAUGUUCCUC | 33.3 | 161 |  | 
11 | UCACGGGAUUGAGGAUAUAUAUUAAUUUUUACAAUAGAAGGCAAAUUGUUAGAUUAUUCACUAUACAUGAGGAUCACCCAUGUU | 23.6 | 21.7 |  | 
12 | GCGUAGUUCUAGAAGGUGCUAGCGAUAAGCUAGCAAGGAUAUAGACAUGAGGAUCACCCAUGUCUUUGUGACAUCGACAUACGC | 5.62 | 7.03 |  | 
13 | UUUUAACAUGAGGAUCACCCAUGUGAGGAUAUCGAAAUUUAUAUUAAUAUUUUUAAUUCGAGAAGGCACAUUUU | 116 | 118 |  | 
14 | UCAUGGAAGCAGGAUAUGCUUGUUUAAUUGUUUGCAGAAGGGCUAACAUGAGGAUCACCCAUGUAAGAGGUCUA | 45.8 | 34.1 |  | 
15 | GUGGUGUAGAUACAGGAUAUGUUGCUCGUAACAUGAGGAUCACCCAUGUAUCUAUGAGAUAAAAUGCAGAAGGGUGCACACCACU |  |  | 357 | 19.1
16 | AGGCAGGACCAGAAGGACAUGAGGAUCACCCAUGUAGGAUAUGGGCGUGGUUUAUGGGUACCUGGGAGAAUGACUGGGUUGUCA |  |  | 363 | 29.4
17 | GGAUAGGACAGAGGAUAUACGUGCUAGAGAUACUAGCAAAAGUUCCUCACAUGAGGAUCACCCAUGUAGAAGGCUGUCCUAUCG | 65.5 | 214 |  | 
18 | CUCAAGUCAGGAUAUCCAGCUGUGUUCCGGGACUCGUAGUUGGAGAAGGGACAUGAGGAUCACCCAUGUCAGCC | 32.3 | 67.8 |  | 
19 | GUGUACAGAGGAUAUACUUGAAUCUAGCGAAGCUAGGUUUGACAUGAGGAUCACCCAUGUAGAAGGCUGUACAC | 15.3 | 20.5 |  | 
20 | CUUUUGUGAGGAUAUUAGUAGUAAAUAUAUAAAAUUACUACUGAGAAGGCACAUGAGGAUCACCCAUGUUCCUC | 31.5 | 194 |  | 
21 | AAUUGAAACGUAGGAUAUCGCUAUAAAUUAACACGAGAAGGACGUACAUGAGGAUCACCCAUGUUAAAUGGUGUAGUUUAGUUG | 32.8 | 95.5 |  | 
22 | AUCGUAACAGGAGGAUAUUACACUCGGUUGGUCCGCUGCGGGUUGAAACAUGAGGAUCACCCAUGUAAGAAGGCCUGUGUGACU | 317 | 103 |  | 
23 | AGGCGGGCAGGAUAUGCGUACUGACGGGAAAACUGAAUGGUACAUGAGGAUCACCCAUGUAGAAGGGCUUUGAA | 50.1 | 38.3 |  | 
24 | GGUCCAACAUGAGGAUAUGGCACCUUAUUGGUGCCAGAAGGCAUGUCUAUAGACAUGAGGAUCACCCAUGUAAUAAAUUGGACC |  |  | 689 | 47.8
25 | CUGUGUUGCGGGCAGGAUAUGUAUUGGAAUACAUGAGGAUCACCCAUGUGCGGGUGUUUCACCCGACAGAAGGGCCAAUCGCGAC |  |  | 363 | 34.9
26 | GUCUUCAUGACAUGAGGAUCACCCAUGUGUUAUAUUUUUACUAAGGAUAUAUUUUUAAUGUUGAGAUAGAAGGUAGUUUCGGUC | 101 | 121 |  | 
27 | UUUAUAAAGAUAGGAUAUAGUAUAAUAAUUUAAUUAGAAGGAUCACACAUGAGGAUCACCCAUGUAUGAGGAUCACCCAUGUAU | 20.4 | 21.1 |  | 
28 | UUAUGUUAUGUAGGAUAUCAUUAGAUUUGUAAUUUAAUUGUUAUUUAGAUUUGAGAAGGACAUUUACAUGAGGAUCACCCAUGU | 14.8 | 11.7 |  | 

Row | Sequence | apparent Kd [1] [nM] | apparent Kd [2] [nM] | apparent Kd [3] [nM] | apparent Kd [4] [nM]
29 | CGUGAACGGACGCACUGUUUCCACAUGAGGAUCACCCAUGUGAAGGAUAUGACUGGCGCCACUUGUUAGAAGGUCACUGGGCGA | 39.8 | 71.1 |  | 
30 | ACAUGAGGAUCACCCAUGUGAUGAUCUUCCAUGUCAUAUUUCAGAAGGCUCGCAUGUUUAAUGAGAGAGGAUAUGGAAUAUGCG | 701 | 386 |  | 
31 | CUGUUAUAGGUCCAGAAUUACAACAUGAGGAUCACCCAUGUGCAGGAUAUCGGGUUGAUAGGCGCCGAGAAGGGCAUAGUCACG | 64.5 | 106 |  | 
32 | AAAAAACAUGAGGAUCACCCAUGUAAAAAUAUGGGAGGAUAUUCAAACACGAAAGUGAAAGAAGAAGGCCUAAAAA |  |  | 66.6 | 23.3
33 | CGAGGUGGAGUGAGGAUAUCGUGUUCGAAAGAACGUGAGAAGGCACAUGAGGAUCACCCAUGUGAUUCUGCUCG | 45.7 | 270 |  | 
34 | AGAUGUGAACAUGAGGAUCACCCAUGUGACUAGGUUUAUUUCAGAAGGCAUUUAUAGAGAUUAUAUGAGGAUAUGAAGUUUUAA |  |  | 12.4 | 6.45
35 | GGAGACCUCACAGGAUAUGCUGGACUUUGUCCAGCAGAAGGGUGAAAACAUGAGGAUCACCCAUGUAUGGUCUCCAAAUUUAAG |  |  | 190 | 15.3
36 | AUUAUACAUGAGGAUCACCCAUGUAAUUAAUUAAUUAAGAUCAAGGAUAUCAGCUCGAAUAGAGCUGAGAAGGUGAUCACAUGU |  |  | 330 | 287
37 | UUGUUGUAUGUAGGAUAUGCAUAUUGUUAUUAUGCAGAAGGACAUGAGGAUCACCCAUGUAUAUUAUUAUUAUAUAUUAUAUAU | 27.7 | 43.9 |  | 
38 | GUAAAUCAUGUAGGAUAUGCAUGGCGAAGCUACGCAGAAGGACAUGAGGAUCACCCAUGUCUCUCCGUCUGCGUACAGACGGAG | 27.4 | 188 |  | 
39 | UCCUUGGAAGGAUAUCGAUAGGCUUACAUGAGGAUCACCCAUGUUGGGAUGUCUUUCUGUCGAGAAGGUUCGUUUU | 19.7 | 21.4 |  | 
40 | UAUGACAUGAGGAUCACCCAUGUCAGCGAGAAAUGAGAGUCACAGGAUAUGUUUUCGGCCGGCAGACAGAAGGGUGACCCUGAG |  |  | 10.9 | 7.02
41 | UUGGCAUCGUAGAAGGGUGACAUGAGGAUCACCCAUGUGACGAUAUUUCUCGAGAUAUGUCGUCCACAGGAUAUACGAGCGAAC |  |  | 72.3 | 42.4
42 | AGCUGACGAGGAUAUACAUGAGGAUCACCCAUGUUGGUCAAGCGACGAUAGUCGCAAUGUAGAAGGUGUCAGCU | 138 | 565 |  | 
43 | UACUCGUGUGAGAAGGGACGUAUCUCCAUGAGGGCAGGGCUAUUAGAGAAGUCAGGAUAUCACAUGAGGAUCACCCAUGUGACG | 8.26 | 10.8 |  | 
44 | GCCCUCUCUGAGGAUAUUAUCUGGUUCGAUUGAUAAGAAGGCAGUACAUGAGGAUCACCCAUGUGGUUCGUUUG | 109 | 303 |  | 
45 | AUAAUGUAAGGAUAUCAGUCGUAAUUAAUUUAAUUAUCGACUGAGAAGGUACAUGAGGAUCACCCAUGUGGUCA | 916 | 102 |  | 
46 | CCAGAGGUCACAGGAUAUGACUCGUCCAAAUGGUCAGAAGGGUGAAUCACAUUAUGUAUACAUGAGGAUCACCCAUGUCCUACG |  |  | 93.2 | 498
47 | AAAACACAUGAGGAUCACCCAUGUGAGGAUAUGCUAUGGAAAAUAAAAAUAAAACAUAGCAGAAGGCACAAAGG | 62.5 | 152 |  | 
48 | AUAAUGUAAGGAUAUAUGAAUCACGGUGAUACACCGUGAAGAUAGAAGGUACAUGAGGAUCACCCAUGUAGGGC | 50.5 | 220 |  | 
49 | CGCUAUUAUGUAGGAUAUACAUUUUUUAUGUAUGUAGAAGGACAUGAGGAUCACCCAUGUAAAUAAAUUUUAAUUAUCAUAGCG | 21.9 | 18.3 |  | 
50 | UUUAACGUAGCAGGAUAUUGACGACUUGGGACAUGAGGAUCACCCAUGUUGCAAGAAGGGCUUAGUCAAGACACGAGCGGUGUU | 6.54 | 8.15 |  | 
51 | AAGUAGUGUGUGAGGAUAUUGGUGGAAUGACAUAUUAAGAAGGCACAUGAGGAUCACCCAUGUGGGAUGUCACG | 12.6 | 12.6 |  | 
52 | GGAUGCAAAGAGAAGGGCUACUGGUUGAAACCUGCGGCCUCUGGAACAUGAGGAUCACCCAUGUAGCAGGAUAUCUUUACGUCA | 173 | 39.4 |  | 
53 | GGAUCGAGUGUGAGGAUAUACCACUGGAUACAGUGGUAGAAGGCACAUGAGGAUCACCCAUGUCCUUACGAUCC | 81.4 | 436 |  | 
54 | UAUUCGUUCUAGAAGGUGCAUUUGUUAAACAUGCAAGGAUAUAGACAUGAGGAUCACCCAUGUCUAUGAGACAUCGGCCUCCUU | 7.15 | 24.9 |  | 
55 | UUGUUACAUGAGGAUCACCCAUGUUGUUGUAGAUAAGGAUAUAUAGGAACGAGAGAAAUAAUAGAAGGUAUUAGAC |  |  | 31.7 | 27.2
